Measured values from ChEMBL document CHEMBL4038268, “Methylpyrrole inhibitors of BET bromodomains” (Bioorg Med Chem Lett, 2017).

Assays:
[1] = target: Bromodomain-containing protein 2 (Homo sapiens, UniProt P25440); assay: Binding affinity to BRD2 BD1-BD2 (G73 to A560 residues) (unknown origin) after 1 hr by Alexa-647-conjugated probe based TR-FRET assay
[2] = target: Bromodomain adjacent to zinc finger domain protein 2B (Homo sapiens, UniProt Q9UIF8); assay: Inhibition of human BAZ2B (S2054 to S2168 residues) expressed in bacterial expression system by BROMOscan assay
Mus musculus [3] = assay: Toxicity in SCID-Beige mouse assessed as body weight loss at 150 mg/kg, po qd for 21 days measured during compound dosing relative to control; format: organism-based; details: in vivo, 504 h
[4] = target: Bromodomain testis-specific protein (Homo sapiens, UniProt Q58F21); assay: Binding affinity to BRDT BD1-BD2 (N21 to P380 residues) (unknown origin) after 1 hr by Alexa-647-conjugated probe based TR-FRET assay
CREB-binding protein = CREB-binding protein (Homo sapiens, UniProt Q92793); assay: Inhibition of human CREBBP (R1081 to G1197 residues) expressed in bacterial expression system by BROMOscan assay
OPM-2 [5] = assay: Antitumor activity against human OPM2 cells xenografted in SCID-Beige mouse assessed as tumor growth inhibition at 150 mg/kg, po qd for 21 days measured twice per week during compound dosing relative to control; format: functional; details: OPM-2, po, 504 h, read-out: TGI
[6] = target: Bromodomain-containing protein 1 (Homo sapiens, UniProt O95696); assay: Inhibition of human BRD1 (E556 to A688 residues) expressed in bacterial expression system by BROMOscan assay
Plasma = assay: Unbound clearance in mouse plasma at 3 mg/kg, iv; format: ADME, organism-based; details: in vivo
[7] = Toxicity in po dosed SCID-Beige mouse administered once daily; format: organism-based; details: in vivo
Outline: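 Oral once-daily dosing in mice bearing OPM-2 multiple myeloma xenografts. Tolerability was judged from mean body-weight loss over the course of the study.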

OPM-2 [8] = assay: Antitumor activity against human OPM2 cells xenografted in SCID-Beige mouse assessed as tumor growth inhibition at 100 mg/kg, po qd for 14 days measured twice per week during compound dosing relative to control; format: functional; details: OPM-2, po, 336 h, read-out: TGI
Outline: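 OPM-2 multiple myeloma xenografts in mice dosed orally over 14 days. Either once daily at 100 mg/kg or twice daily at 50 mg/kg ×2, the same total dose. Tumor growth inhibition was calculated over the treatment period. Mean ± SE, n = 10 per group.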

[9] = target: Chromatin remodeling regulator CECR2 (Homo sapiens, UniProt Q9BXF3); assay: Inhibition of human CECR2 (P423 to D543 residues) expressed in bacterial expression system by BROMOscan assay
[10] = target: Transcription initiation factor TFIID subunit 1-like (Homo sapiens, UniProt Q8IZX4); assay: Inhibition of human TAF1L (Q1523 to D1654 residues) expressed in bacterial expression system by BROMOscan assay
[11] = target: Histone acetyltransferase KAT2B (Homo sapiens, UniProt Q92831); assay: Inhibition of human PCAF (G715 to D831 residues) expressed in mammalian expression system by BROMOscan assay
[12] = target: Histone acetyltransferase KAT2A (Homo sapiens, UniProt Q92830); assay: Inhibition of human GCN5L2 (E726 to K837 residues) expressed in bacterial expression system by BROMOscan assay
[13] = target: Bromodomain-containing protein 7 (Homo sapiens, UniProt Q9NPI1); assay: Inhibition of human BRD7 (L125 to R254 residues) expressed in mammalian expression system by BROMOscan assay
OPM-2 [14] = assay: Antitumor activity against human OPM2 cells xenografted in SCID-Beige mouse assessed as tumor growth inhibition at 100 mg/kg, po bid for 14 days measured twice per week during compound dosing relative to control; format: functional; details: OPM-2, po, 336 h, read-out: TGI
[15] = target: SWI/SNF-related matrix-associated actin-dependent regulator of chromatin subfamily A member 2 (Homo sapiens, UniProt P51531); assay: Inhibition of human SMARCA2 (S1377 to Q1486 residues) expressed in bacterial expression system by BROMOscan assay
Protein polybromo-1 = Protein polybromo-1 (Homo sapiens, UniProt Q86U86); assay: Inhibition of human PBRM1 bromodomain 5 (S645 to D766 residues) expressed in bacterial expression system by BROMOscan assay
[16] = target: SWI/SNF-related matrix-associated actin-dependent regulator of chromatin subfamily A member 4 (Homo sapiens, UniProt P51532); assay: Inhibition of human SMARCA4 (A1448 to S1575 residues) expressed in bacterial expression system by BROMOscan assay
[17] = target: Bromodomain-containing protein 9 (Homo sapiens) (UniProt Q9H8M2); assay: Inhibition of human BRD9 isoform 1 (R130 to V259 residues) expressed in bacterial expression system at 1 uM by BROMOscan assay relative to control
Mus musculus [18] = assay: Toxicity in SCID-Beige mouse assessed as body weight loss at 30 mg/kg, po qd for 21 days measured during compound dosing relative to control; format: organism-based; details: in vivo, 504 h
OPM-2 [19] = assay: Antitumor activity against human OPM2 cells xenografted in SCID-Beige mouse assessed as tumor growth inhibition at 30 mg/kg, po qd for 21 days measured twice per week during compound dosing relative to control; format: functional; details: OPM-2, po, 504 h, read-out: TGI

Sequence of Bromodomain-containing protein 2 (P25440 whole entry, the tested form may be a part): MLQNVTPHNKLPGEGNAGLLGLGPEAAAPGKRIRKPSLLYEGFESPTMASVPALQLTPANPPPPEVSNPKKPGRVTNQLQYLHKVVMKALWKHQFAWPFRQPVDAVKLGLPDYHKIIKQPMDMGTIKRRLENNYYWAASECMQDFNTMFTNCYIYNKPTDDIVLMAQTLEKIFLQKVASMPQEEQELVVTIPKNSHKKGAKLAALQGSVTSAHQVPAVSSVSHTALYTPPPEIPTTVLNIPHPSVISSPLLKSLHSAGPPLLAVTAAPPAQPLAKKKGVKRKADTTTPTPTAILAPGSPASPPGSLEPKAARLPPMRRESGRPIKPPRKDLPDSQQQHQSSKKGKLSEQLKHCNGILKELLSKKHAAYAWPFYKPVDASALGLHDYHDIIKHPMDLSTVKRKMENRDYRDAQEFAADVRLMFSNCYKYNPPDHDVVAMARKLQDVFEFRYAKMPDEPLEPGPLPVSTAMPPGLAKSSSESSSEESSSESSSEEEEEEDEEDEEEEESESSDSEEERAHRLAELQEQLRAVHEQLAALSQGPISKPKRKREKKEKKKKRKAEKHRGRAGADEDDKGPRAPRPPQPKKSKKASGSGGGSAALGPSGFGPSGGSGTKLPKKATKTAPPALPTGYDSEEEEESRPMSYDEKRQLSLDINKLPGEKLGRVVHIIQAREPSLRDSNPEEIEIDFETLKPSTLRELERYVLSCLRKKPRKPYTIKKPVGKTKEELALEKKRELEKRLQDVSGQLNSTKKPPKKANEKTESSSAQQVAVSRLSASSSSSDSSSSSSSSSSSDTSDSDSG
Sequence of CREB-binding protein (Q92793 whole entry, the tested form may be a part): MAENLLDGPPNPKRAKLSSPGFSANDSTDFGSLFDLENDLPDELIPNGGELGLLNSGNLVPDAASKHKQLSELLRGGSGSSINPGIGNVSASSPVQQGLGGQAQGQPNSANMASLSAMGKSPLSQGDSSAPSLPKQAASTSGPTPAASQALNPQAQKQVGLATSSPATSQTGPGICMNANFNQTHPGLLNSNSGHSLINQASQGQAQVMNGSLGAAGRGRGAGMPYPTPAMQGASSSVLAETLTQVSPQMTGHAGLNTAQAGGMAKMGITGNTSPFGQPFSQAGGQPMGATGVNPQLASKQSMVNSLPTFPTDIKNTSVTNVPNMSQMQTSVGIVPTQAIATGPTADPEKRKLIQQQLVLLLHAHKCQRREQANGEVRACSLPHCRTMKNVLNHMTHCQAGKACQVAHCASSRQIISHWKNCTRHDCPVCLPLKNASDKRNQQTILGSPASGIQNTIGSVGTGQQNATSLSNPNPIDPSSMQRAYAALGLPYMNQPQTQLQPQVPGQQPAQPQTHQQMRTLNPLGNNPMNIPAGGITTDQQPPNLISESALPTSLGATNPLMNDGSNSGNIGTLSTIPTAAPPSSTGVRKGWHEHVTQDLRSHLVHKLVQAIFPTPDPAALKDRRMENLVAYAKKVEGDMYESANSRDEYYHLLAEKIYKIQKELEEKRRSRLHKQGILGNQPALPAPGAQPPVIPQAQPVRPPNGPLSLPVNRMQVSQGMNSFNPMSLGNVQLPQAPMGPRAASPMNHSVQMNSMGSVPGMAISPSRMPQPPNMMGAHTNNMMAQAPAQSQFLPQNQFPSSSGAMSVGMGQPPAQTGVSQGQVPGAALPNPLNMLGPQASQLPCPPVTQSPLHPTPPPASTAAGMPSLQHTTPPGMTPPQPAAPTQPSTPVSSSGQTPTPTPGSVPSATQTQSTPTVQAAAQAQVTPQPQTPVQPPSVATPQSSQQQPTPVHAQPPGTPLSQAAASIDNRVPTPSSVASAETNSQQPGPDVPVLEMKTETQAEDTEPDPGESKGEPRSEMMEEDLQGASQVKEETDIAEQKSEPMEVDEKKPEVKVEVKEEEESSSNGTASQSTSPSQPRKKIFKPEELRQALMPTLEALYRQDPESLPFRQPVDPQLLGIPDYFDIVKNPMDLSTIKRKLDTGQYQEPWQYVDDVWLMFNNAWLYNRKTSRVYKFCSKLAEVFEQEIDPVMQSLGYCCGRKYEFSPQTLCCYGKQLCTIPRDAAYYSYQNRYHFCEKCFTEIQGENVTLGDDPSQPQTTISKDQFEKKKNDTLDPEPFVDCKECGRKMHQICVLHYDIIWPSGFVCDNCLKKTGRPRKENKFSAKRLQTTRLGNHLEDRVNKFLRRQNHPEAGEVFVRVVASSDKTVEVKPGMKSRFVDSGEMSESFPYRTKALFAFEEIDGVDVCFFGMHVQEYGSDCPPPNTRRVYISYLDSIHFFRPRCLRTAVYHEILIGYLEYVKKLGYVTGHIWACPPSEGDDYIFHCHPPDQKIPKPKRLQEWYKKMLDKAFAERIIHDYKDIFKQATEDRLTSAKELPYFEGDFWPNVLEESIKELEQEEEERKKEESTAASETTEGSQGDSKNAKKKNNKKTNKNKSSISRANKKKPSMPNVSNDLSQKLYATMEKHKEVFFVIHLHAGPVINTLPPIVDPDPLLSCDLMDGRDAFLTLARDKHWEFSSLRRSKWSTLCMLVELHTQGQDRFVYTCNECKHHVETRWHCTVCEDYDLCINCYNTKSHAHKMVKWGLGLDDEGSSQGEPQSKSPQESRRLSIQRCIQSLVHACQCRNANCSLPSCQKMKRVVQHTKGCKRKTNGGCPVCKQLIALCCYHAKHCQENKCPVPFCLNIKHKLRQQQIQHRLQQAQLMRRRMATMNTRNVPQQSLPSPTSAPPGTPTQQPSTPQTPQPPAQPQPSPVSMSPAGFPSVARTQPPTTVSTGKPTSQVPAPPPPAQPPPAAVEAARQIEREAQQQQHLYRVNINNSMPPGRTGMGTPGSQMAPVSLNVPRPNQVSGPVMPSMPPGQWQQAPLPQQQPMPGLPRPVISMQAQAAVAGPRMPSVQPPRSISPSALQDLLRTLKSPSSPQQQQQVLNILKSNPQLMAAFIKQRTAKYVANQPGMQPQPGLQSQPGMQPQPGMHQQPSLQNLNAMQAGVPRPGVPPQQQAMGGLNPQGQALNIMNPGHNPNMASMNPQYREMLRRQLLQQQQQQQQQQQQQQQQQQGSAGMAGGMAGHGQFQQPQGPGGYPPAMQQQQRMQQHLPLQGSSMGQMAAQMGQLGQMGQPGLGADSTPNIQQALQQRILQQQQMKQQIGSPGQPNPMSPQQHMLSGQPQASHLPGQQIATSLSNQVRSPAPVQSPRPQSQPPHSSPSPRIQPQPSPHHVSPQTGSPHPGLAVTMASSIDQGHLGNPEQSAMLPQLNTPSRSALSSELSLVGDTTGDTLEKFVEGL
Sequence of Bromodomain-containing protein 7 (Q9NPI1 whole entry, the tested form may be a part): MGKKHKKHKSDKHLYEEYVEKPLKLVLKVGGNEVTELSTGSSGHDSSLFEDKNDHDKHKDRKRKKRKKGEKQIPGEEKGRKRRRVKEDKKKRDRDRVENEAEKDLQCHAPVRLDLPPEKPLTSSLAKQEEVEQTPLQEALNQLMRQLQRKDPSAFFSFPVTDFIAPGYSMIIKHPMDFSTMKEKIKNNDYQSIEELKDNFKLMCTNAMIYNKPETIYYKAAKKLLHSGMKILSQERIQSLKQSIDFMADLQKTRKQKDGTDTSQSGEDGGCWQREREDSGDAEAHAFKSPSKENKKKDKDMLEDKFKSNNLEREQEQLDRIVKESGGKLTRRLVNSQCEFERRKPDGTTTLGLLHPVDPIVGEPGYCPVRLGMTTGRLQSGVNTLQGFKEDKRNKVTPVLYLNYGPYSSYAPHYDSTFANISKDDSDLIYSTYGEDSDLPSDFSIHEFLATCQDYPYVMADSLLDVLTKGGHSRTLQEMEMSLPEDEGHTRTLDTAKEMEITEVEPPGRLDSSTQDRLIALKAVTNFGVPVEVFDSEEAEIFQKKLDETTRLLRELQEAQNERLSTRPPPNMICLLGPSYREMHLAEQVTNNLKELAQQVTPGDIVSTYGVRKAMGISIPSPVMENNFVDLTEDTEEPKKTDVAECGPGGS
Sequence of Bromodomain-containing protein 1 (O95696 whole entry, the tested form may be a part): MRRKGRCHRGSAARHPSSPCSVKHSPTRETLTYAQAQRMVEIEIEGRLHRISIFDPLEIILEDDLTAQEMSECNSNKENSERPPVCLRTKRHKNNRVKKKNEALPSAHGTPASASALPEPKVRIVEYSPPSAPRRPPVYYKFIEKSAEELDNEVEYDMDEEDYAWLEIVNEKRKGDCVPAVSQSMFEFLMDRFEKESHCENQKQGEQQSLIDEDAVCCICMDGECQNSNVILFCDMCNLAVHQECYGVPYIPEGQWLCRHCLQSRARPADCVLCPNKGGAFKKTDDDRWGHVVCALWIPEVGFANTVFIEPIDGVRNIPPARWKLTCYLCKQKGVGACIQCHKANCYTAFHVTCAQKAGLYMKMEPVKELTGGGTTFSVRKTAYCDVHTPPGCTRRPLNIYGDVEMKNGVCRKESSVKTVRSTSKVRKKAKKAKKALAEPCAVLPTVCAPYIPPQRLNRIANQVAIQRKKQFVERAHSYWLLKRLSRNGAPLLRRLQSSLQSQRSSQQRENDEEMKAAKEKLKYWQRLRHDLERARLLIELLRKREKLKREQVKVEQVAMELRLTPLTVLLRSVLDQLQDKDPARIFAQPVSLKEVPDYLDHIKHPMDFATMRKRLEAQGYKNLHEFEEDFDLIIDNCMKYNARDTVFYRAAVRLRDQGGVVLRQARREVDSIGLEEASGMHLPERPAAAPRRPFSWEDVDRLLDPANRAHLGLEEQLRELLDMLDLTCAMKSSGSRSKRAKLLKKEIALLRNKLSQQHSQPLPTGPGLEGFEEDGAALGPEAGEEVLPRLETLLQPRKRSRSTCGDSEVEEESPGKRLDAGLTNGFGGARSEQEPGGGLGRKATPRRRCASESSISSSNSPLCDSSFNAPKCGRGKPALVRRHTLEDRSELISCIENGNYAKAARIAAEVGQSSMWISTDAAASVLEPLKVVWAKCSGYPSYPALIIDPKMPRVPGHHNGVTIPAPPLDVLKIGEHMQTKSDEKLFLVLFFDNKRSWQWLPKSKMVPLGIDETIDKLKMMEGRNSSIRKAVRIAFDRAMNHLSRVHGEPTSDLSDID

Row | Ki [1] | Ki [4] | CL free (Plasma) | Compound | IC50 [2] | IC50 (CREB-binding protein) | IC50 [6] | IC50 [9] | IC50 [10] | IC50 [12] | IC50 [13] | IC50 [15] | IC50 (Protein polybromo-1) | IC50 [16] | inhibition [17] | further results
1 | 0.027 µM | 0.14 µM | 233 mL/min/kg | Cc1[nH]c(-c2cc(S(C)(=O)=O)ccc2Oc2ccc(F)cc2F)c2c1C(=O)NCC2 | > 1 µM | 1 µM | > 1 µM | – | – | – | – | – | – | – | – | Activity (Mus musculus [3]): 1 to 3%; inhibition in vivo at 150 mg/kg (OPM-2 [5]): 68%
2 | 0.16 µM | 0.49 µM | 267 mL/min/kg | Cn1cc(-c2cc(S(C)(=O)=O)ccc2Oc2ccc(F)cc2F)c2cc[nH]c(=O)c21 | – | – | – | > 1 µM | > 1 µM | > 1 µM | > 1 µM | > 1 µM | > 1 µM | > 1 µM | 88% | Activity (Mus musculus [18]): 1 to 3%; inhibition in vivo at 30 mg/kg (OPM-2 [19]): 64%

Row | Compound | Ki [1] | Ki [4] | CL free (Plasma) | IC50 [2] | IC50 (CREB-binding protein) | IC50 [6] | IC50 [9] | IC50 [10] | IC50 [12] | IC50 [13] | IC50 [15] | IC50 (Protein polybromo-1) | IC50 [16] | inhibition [17] | further results
3 | Cc1[nH]c(-c2cc(NS(C)(=O)=O)ccc2Oc2ccccc2)c2c1C(=O)CCC2 | 0.014 µM | 0.11 µM | 1400 mL/min/kg | > 1 µM | 1 µM | > 1 µM | > 1 µM | > 1 µM | > 1 µM | > 1 µM | 1 µM | > 1 µM | > 1 µM | 67% | MTD [7]: 100 mg/kg/day; inhibition in vivo at 100 mg/kg (OPM-2 [8]): 53%; IC50 [11]: > 1 µM; inhibition in vivo at 100 mg/kg (OPM-2 [14]): 73%
